Experimental data taken from ChEMBL document CHEMBL1121437, “Structure--antitubulin activity relationship in steganacin congeners and analogues. Inhibition of tubulin polymerization in vitro by (+/-)-isodeoxypodophyllotoxin” (J Med Chem, 1980).

Experiments:
Tubulin [1] = target: T1, Tubulin (Sus scrofa, UniProt P02554+P02550); experiment: Binding affinity against tubulin using [3H]colchicine as radioligand; type: protein assay
Tubulin [2] = target: T1, Tubulin; experiment: (§1) Tested for the inhibition of polymerization rate of tubulin microtubule assembly.; type: functional
Method in brief: (§2)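 Porcine brain tubulin (three cycles, ca. 1 mg/mL, 15% MAPs) in 0.1 M MES, 0.5 mM MgCl2, 1 mM EGTA, 1 mM GTP, pH 6.6. Compound (from 10^-2 M DMSO stock) preincubated with tubulin 1 h at 37 °C, cooled to 4 °C for 30 min, then warmed to 37 °C. Turbidity followed at 350 nm. I50 = concentration halving maximum polymerization rate.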

Tubulin (Sus scrofa) = Tubulin (Sus scrofa) (UniProt P02554+P02550); experiment: as §1; type: functional; method in brief: as §2
Tubulin [3] = target: T1, Tubulin; experiment: Binding affinity against tubulin usingf [3H]-colchicine as radioligand; type: protein assay

Sequence of Tubulin (Sus scrofa) (P02550 whole entry, looked up): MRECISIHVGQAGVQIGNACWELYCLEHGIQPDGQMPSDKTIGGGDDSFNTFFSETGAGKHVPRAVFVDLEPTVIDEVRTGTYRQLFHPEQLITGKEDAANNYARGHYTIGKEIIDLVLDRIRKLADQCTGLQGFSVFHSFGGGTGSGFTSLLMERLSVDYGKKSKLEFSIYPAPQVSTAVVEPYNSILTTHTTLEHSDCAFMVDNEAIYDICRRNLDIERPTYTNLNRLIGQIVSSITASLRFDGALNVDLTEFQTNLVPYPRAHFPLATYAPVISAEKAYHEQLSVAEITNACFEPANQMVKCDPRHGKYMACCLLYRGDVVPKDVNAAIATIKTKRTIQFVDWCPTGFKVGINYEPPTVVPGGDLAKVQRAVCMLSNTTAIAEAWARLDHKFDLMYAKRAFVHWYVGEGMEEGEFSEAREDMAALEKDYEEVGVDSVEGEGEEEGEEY
Sequence of Tubulin (Sus scrofa) (P02554 whole entry, looked up): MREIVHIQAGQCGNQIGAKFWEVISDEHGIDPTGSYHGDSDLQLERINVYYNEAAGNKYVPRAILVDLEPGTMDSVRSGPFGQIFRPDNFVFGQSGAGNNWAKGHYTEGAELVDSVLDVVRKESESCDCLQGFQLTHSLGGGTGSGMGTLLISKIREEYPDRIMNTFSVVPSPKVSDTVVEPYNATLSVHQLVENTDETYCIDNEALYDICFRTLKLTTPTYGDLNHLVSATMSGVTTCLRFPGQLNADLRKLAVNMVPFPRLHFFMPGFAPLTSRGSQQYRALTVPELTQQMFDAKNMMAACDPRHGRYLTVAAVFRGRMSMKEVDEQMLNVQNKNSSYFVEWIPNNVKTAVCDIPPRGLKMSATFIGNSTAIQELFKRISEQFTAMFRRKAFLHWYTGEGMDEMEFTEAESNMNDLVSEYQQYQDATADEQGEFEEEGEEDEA

I50 (Tubulin [2]) [µM]	Ki (Tubulin [3]) [µM]	Structure (SMILES)	Ki (Tubulin [1]) [µM]	I20 (Tubulin (Sus scrofa)) [µM]	I30 (Tubulin (Sus scrofa)) [µM]
125	–	COc1cc2c(c(OC)c1OC)-c1cc3c(cc1C(=O)[C@@H]1COC(=O)[C@H]1C2)OCO3 (stereo in doubt; 5)	178	–	–
110	[…]	COc1cc2c(c(OC)c1OC)-c1cc3c(cc1C(=O)[C@@H]1COC(=O)[C@H]1C2)OCO3 (stereo in doubt; 9)	–	–	–
450	–	COc1cc2c(c(OC)c1OC)-c1cc3c(cc1C(=O)[C@@H]1COC(=O)[C@H]1C2)OCO3 (stereo in doubt; 12)	–	–	–
375	–	COc1cc2c(c(OC)c1OC)-c1cc3c(cc1C(=O)[C@@H]1COC(=O)[C@H]1C2)OCO3 (stereo in doubt; 13)	–	–	–
162	–	COc1cc2c(c(OC)c1OC)-c1cc3c(cc1C(=O)[C@@H]1COC(=O)[C@H]1C2)OCO3 (stereo in doubt; 17)	–	–	–

Continued, molecule first:

Structure (SMILES)	I50 (Tubulin [2]) [µM]	Ki (Tubulin [3]) [µM]	Ki (Tubulin [1]) [µM]	I20 (Tubulin (Sus scrofa)) [µM]	I30 (Tubulin (Sus scrofa)) [µM]
COc1cc2c(c(OC)c1OC)-c1cc3c(cc1C[C@@H]1COC(=O)[C@H]1C2)OCO3	60	–	100	70	–
COc1cc2c(c(OC)c1OC)-c1cc3c(cc1C[C@@H]1COC(=O)[C@@H]1C2)OCO3	5	–	32	–	700
COc1cc(CC2CCOC2=O)c(-c2cc3c(cc2CO)OCO3)c(OC)c1OC (stereo not drawn)	–	–	185	–	–
COc1cc([C@@H]2c3cc4c(cc3CC3COC(=O)[C@@H]32)OCO4)cc(OC)c1OC (mixture of isomers)	2.1	–	201	–	–
COc1cc2c(c(OC)c1OC)-c1cc3c(cc1[C@@H](OC(C)=O)C1COC(=O)[C@H]1C2)OCO3 (stereo partly drawn) [STEGANACIN]	3.5	–	10.5	–	–
